Measured values from ChEMBL document CHEMBL4673250, “Analogs of nitrofuran antibiotics are potent GroEL/ES inhibitor pro-drugs” (Bioorg Med Chem, 2020).
Activity calls are given as the source filed them. No cut-off for these calls is given here.

Key:
[1] = test system: Enterococcus faecium; test: Antibacterial activity against Enterococcus faecium ATCC 19434 assessed as reduction in bacterial growth by serial dilution method; format: functional, organism-based
[2] = test system: Acinetobacter baumannii; test: Antibacterial activity against Acinetobacter baumannii ATCC 19606 assessed as reduction in bacterial growth by serial dilution method; format: functional, organism-based; conditions: ATCC 19606 = CIP 70.34 = JCM 6841
[3] = Selectivity index, ratio of CC50 for human FHC cells to EC50 for Escherichia coli; format: toxicity; conditions: read-out: Ratio CC50/EC50
[4] = target: T1, E. coli GroEL/ES (Escherichia coli, UniProt P0A6F5); test: Inhibition of Escherichia coli GroEL/ES-mediated refolding of the denatured malate dehydrogenase; format: protein-complex assay
T1 sequence (P0A6F5 whole entry, looked up): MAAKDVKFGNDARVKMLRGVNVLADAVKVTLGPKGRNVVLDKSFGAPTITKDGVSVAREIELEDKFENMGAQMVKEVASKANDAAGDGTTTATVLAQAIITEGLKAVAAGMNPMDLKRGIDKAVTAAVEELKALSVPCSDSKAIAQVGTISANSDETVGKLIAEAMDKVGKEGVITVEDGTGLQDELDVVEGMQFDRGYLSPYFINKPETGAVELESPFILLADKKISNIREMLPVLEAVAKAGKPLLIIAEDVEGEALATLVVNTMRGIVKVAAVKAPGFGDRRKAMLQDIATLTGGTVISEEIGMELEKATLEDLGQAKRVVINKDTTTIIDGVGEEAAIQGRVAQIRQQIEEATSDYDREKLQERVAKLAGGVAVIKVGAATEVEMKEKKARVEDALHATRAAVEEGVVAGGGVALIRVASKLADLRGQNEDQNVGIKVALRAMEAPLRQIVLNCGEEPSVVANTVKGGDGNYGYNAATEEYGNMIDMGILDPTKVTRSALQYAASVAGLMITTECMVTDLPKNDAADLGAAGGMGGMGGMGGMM
How it was run: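 E. coli GroEL/ES-mediated refolding of denatured MDH as the reporter enzyme. IC50 values are averages from at least four replicates. […] GroEL tetradecamer is present at 50 nM during the refolding cycle. DMSO serves as the negative control.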

[5] = test system: Enterobacter cloacae; test: Antibacterial activity against Enterobacter cloacae ATCC 13047 assessed as reduction in bacterial growth by serial dilution method; format: functional, organism-based
[6] = test system: Staphylococcus aureus; test: Antibacterial activity against Staphylococcus aureus ATCC 25923 assessed as reduction in bacterial growth by serial dilution method; format: functional, organism-based
[7] = Selectivity index, ratio of CC50 for human FHs 74 cells to EC50 for Escherichia coli; format: toxicity; conditions: read-out: Ratio CC50/EC50
[8] = test system: Klebsiella pneumoniae; test: Antibacterial activity against Klebsiella pneumoniae ATCC 13883 assessed as reduction in bacterial growth by serial dilution method; format: functional, organism-based
[9] = test system: Pseudomonas aeruginosa; test: Antibacterial activity against Pseudomonas aeruginosa ATCC 10145 assessed as reduction in bacterial growth by serial dilution method; format: functional, organism-based
[10] = test system: Escherichia coli; test: Antibacterial activity against Escherichia coli assessed as reduction in bacterial growth by serial dilution method; format: functional, organism-based
How it was run: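 Liquid-culture proliferation in media supplemented with physiological free calcium and magnesium; cultures started at OD600 = 0.01, exposed to 8-point 3-fold dilution series (100 μM to 46 nM), grown to mid-log phase (OD600 ~0.4–0.6), then final OD600 read. E. coli strain NEB 5-alpha (DH5α derivative).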

[11] = test system: FHC; test: Cytotoxicity against human FHC cells assessed as reduction in cell viability incubated for 48 hrs by alamar blue assay; format: cell-based
How it was run: (§1)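 Alamar Blue viability: cells grown to ~80–90% confluency, seeded 1,500 per well and cultured 24 h without compound, then compound added for a further 48 h; resazurin reagent added and fluorescence monitored over time.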

[12] = Cytotoxicity against human FHs74Int cells assessed as reduction in cell viability incubated for 48 hrs by alamar blue assay; format: cell-based; how it was run: as §1
[13] = target: T1, E. coli GroEL/ES; test: Inhibition of Escherichia coli GroEL/ES-mediated refolding of the denatured malate dehydrogenase in presence of Escherichia coli type 1 NfsB nitroreductase; format: protein-complex assay
How it was run: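 GroEL/ES-dMDH refolding with 10 µg/mL E. coli NfsB added to the initial GroEL/ES-dMDH mix. After compound stamping, NADH (2.4 mM stock) is added and the mix is incubated 10 min at 37°C to bioactivate nitrofurans. Compounds during the refolding cycle span 83 µM to 38 nM (3-fold series).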

[14] = test system: Escherichia coli; test: Antibacterial activity against Nitrofurantoin-resistant Escherichia coli assessed as reduction in bacterial growth measured for 12 day serial passage incubated for 24 hrs by serial dilution method; format: functional, organism-based
How it was run: (§2)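 NEB 5-alpha E. coli (DH5α derivative); 12-day liquid-culture serial passage. Dilute culture (OD600 = 0.01) grown 24 h with inhibitors in dose-response, in duplicate. EC50 taken from OD600 readings. Each day, bacteria were sub-cultured from the well with the highest inhibitor concentration still reaching OD600 > 0.2. Resistant strains were retested in a follow-up 24 h proliferation assay after 4×12 h passages without inhibitor, and were cross-tested against the other inhibitors.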

[15] = test system: Escherichia coli; test: Antibacterial activity against Nifuroxazide-resistant Escherichia coli assessed as reduction in bacterial growth measured for 12 day serial passage incubated for 24 hrs by serial dilution method; format: functional, organism-based; how it was run: as §2
[16] = test system: Escherichia coli; test: Antibacterial activity against Escherichia coli assessed as reduction in bacterial growth measured for 12 day serial passage incubated for 24 hrs by serial dilution method; format: functional, organism-based; how it was run: as §2
[17] = test system: Escherichia coli; test: Antibacterial activity against 5-chloro-N-[(5-nitro-2-furyl)methyleneamino]thiophene-2-carboxamide-resistant Escherichia coli assessed as reduction in bacterial growth measured for 12 day serial passage incubated for 24 hrs by serial dilution method; format: functional, organism-based; how it was run: as §2
[18] = test system: Escherichia coli; test: Antibacterial activity against Escherichia coli harbouring NfsA and NfsB mutant assessed as reduction in bacterial growth measured for 12 day serial passage incubated for 24 hrs by serial dilution method; format: functional, organism-based; how it was run: as §2

SMILES | EC50 [1] [µM] | EC50 [2] [µM] | selectivity ratio [3] | IC50 [4] [µM] | EC50 [5] [µM] | EC50 [6] [µM] | selectivity ratio [7] | EC50 [8] [µM] | EC50 [9] [µM] | EC50 [10] [µM] | CC50 [11] [µM] | CC50 [12] [µM] | IC50 [13] [µM] | Activity [14] | Activity [15] | EC50 [16] [µM] | Activity [17] | Activity [18]
CN(C)c1ccc(C(=O)N/N=C/c2ccc([N+](=O)[O-])o2)cc1 | > 100 | > 100 | > 10 | 26 | > 100 | 34 | 9.3 | > 100 | > 100 | 10 | > 100 | 93 | 12 |  |  |  |  | 
O=C(N/N=C/c1ccc([N+](=O)[O-])o1)c1ccncc1 | 13 | 54 | 26 | > 100 | 73 | 9.5 | 38 | 42 | > 100 | 2.4 | 61 | 90 | 23 |  |  |  |  | 
O=C(N/N=C/c1ccc([N+](=O)[O-])o1)c1ccc(Cl)s1 | 12 | 72 | 119 | 88 | 49 | 3 | 190 | 19 | > 100 | 0.45 | 53 | 85 | 3.2 | Active | Active | 20 | inactive | inactive
O=C(N/N=C/c1ccc([N+](=O)[O-])o1)c1ccccc1 | 31 | > 100 | > 48 | > 100 | > 100 | 10 | 45 | 36 | > 100 | 2.1 | > 100 | 94 | 12 |  |  |  |  | 
O=[N+]([O-])c1ccc(O)c2ncccc12 [NITROXOLINE] | 18 | 2.5 |  |  | 6.6 | 9.5 |  | 2.8 | 99 | 4 |  |  |  |  |  |  |  | 
O=C1CN(/N=C/c2ccc([N+](=O)[O-])o2)C(=O)N1 [NITROFURANTOIN] | 38 | > 100 |  | > 100 | 36 | 27 |  | 40 | > 100 | 0.69 | > 100 | > 100 | 84 | inactive | inactive | 20 | inactive | inactive
COc1ccc(C(=O)N/N=C/c2ccc([N+](=O)[O-])o2)cc1 | 22 | > 100 |  | 69 | > 100 | 8.1 | 40 | > 100 | > 100 | 1.9 | > 100 | 75 | 10 |  |  |  |  | 
O=C(N/N=C/c1ccc([N+](=O)[O-])o1)c1ccc(O)cc1 [NIFUROXAZIDE] | 8.1 | > 100 | 70 | > 100 | 54 | 16 | 91 | 37 | > 100 | 0.87 | 61 | 79 | 19 | Active | Active | 20 | Active | inactive
O=C(N/N=C/c1ccc([N+](=O)[O-])o1)c1cccs1 | 24 | 82 | 198 | > 100 | 40 | 7.1 | 168 | 16 | > 100 | 0.42 | 83 | 71 | 7.7 |  |  |  |  | 
